For three molecules, GI50, IC50 and inhibition results are on record in ChEMBL document CHEMBL1148362 (J Med Chem, 2004).

One may read the GI50 as the concentration that inhibits growth by half. Low values mean more potent growth inhibition, high ones less potent growth inhibition. The term pIC50 denotes −log10 of the IC50, conventionally taken in molar units.

In one assay the test system is CCRF-CEM. Description: Inhibition of cell growth in CEM leukemia T cells was determined. The format is functional. The settings on record: Homo sapiens.
The test system of the next assay is Jurkat. The experiment in a line: Inhibition of IL-2 production was determined in Jurkat cells after PMA/PHA activation by Enzyme immunoassay. The settings on record: Homo sapiens. It is filed as functional, cell-based. In short, it runs like this:
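Human Jurkat leukemia T-cells exposed to test agents 30 min before PMA activation. Cell-free supernatants collected after 24 h and total IL-2 quantified by competitive enzyme immunoassay. Dose–response tested up to 10 μM. IC50 derived. PDTC control included in all experiments.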

The next assay has as its system THP-1. Description: Inhibition of TNF-alpha production was determined in THP-1cells after LPS activation by Enzyme immunoassay. The following applies: Homo sapiens. The format is functional, cell-based. An outline of the steps:
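Human monocytic THP-1 cells treated 30 min before LPS activation, then incubated 3 h. TNF-α in the output measured by competitive enzyme immunoassay and IC50 derived. Values are mean of two experiments with standard deviation. PDTC served as control.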

In assay [1] the test system is Nuclear factor NF-kappa-B (Homo sapiens). The experiment in a line: Inhibition of DNA binding of NF-uM) PMA/PHA activated Jurkat cells; No significant inhibition.

pIC50: −log10 of the molar value.

`NC1=NC(=O)/C(=C2\CCNC(=O)c3[nH]c(Br)cc32)N1` [HYMENIALDISINE] came in with a GI50 with CCRF-CEM of 1610 nM. The pIC50 in the assay on Jurkat was 5.62; in the assay on THP-1 it was 5.87.

`Cn1c2c(c3ccccc31)/C(=C1\N=C(N)NC1=O)CCNC2=O` returned a GI50 with CCRF-CEM of 14300 nM. The pIC50 with Jurkat and in the assay with THP-1 was < 5.00 throughout. Further, the inhibition entry in assay [1] was “No effect”.

In the assay with CCRF-CEM, `Nc1nc(C2=C3C(=Nc4ccccc43)C(=O)NCC2)c(O)[nH]1` returned a GI50 of 1730 nM. Moreover, the figures for the pIC50 in the assay on Jurkat and in the assay with THP-1 were 5.45 and 5.09, respectively.
